Test system: MS2 coat protein
Assay: apparent Kd, MS2 coat protein; higher = weaker binding; RNA-MaP array; FMN 200 µM where present
Summary of the method: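 Stalled E. coli RNA polymerase transcribed each design on Illumina sequencing-chip clusters. The clusters were titrated with SNAP-549-labelled MS2 coat protein, starting at 0.7 or 1.5 nM and doubling up to 3 µM, first without ligand and then with constant ligand, in 100 mM Tris-HCl pH 7.5, 80 mM KCl, 4 mM MgCl2, BSA, DTT, yeast tRNA and Tween-20. Green signal was normalised to red-channel RNA signal and to the control-cluster median Fmax. The apparent Kd is the median of filtered binding-curve fits made for each cluster.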

[1] = designed as: OFF switch for flavin mononucleotide, no ligand
[2] = ligand present: flavin mononucleotide, designed as: OFF switch for flavin mononucleotide
[3] = designed as: ON switch for flavin mononucleotide, no ligand
[4] = ligand present: flavin mononucleotide, designed as: ON switch for flavin mononucleotide

| Sequence | apparent Kd [1] [nM] | apparent Kd [2] [nM] | apparent Kd [3] [nM] | apparent Kd [4] [nM] |
| --- | --- | --- | --- | --- |
| GAACUGAAGCAUAGCUUUAGUCGUACAUGAGGAUCACCCAUGUAGGAUAUGGUAGGCAUCGCUUACUAGAAGGAUAGAGUGAUC | 172 | 87.1 |  |  |
| AGUCGGAUCUAUUAACAUGAGGAUCACCCAUGUAUUUGCAACUAGGAUAUCGAUUAUUAUUUCGUCGAGAAGGAGUAUACAUAA | 24.2 | 37.3 |  |  |
| GUUCUGCCUCCUGCCGGAACAUGAGGAUCACCCAUGUUGCCUGAGGAUAUCCUAUGGCGCCCACAGGAGAAGGCGGGCAACAUA | 38.1 | 233 |  |  |
| AGUCGGAGCAGAGGAUAUUACAUGAGGAUCACCCAUGUAAUAAAUGGAAGCUGGAAACAGCAAUGUAAGAAGGCUGCUCCGACA | 16.4 | 47.9 |  |  |
| GUACUGAAGCUUUGCUUUAGUCGUACAUGAGGAUCACCCAUGUAGGAUAUGGUAGGCUUUGCUUACUAGAAGGAUAGAGUGAUU |  | 39.8 |  |  |
| CGCAUACUAGGAUAUACAUGAGGAUCACCCAUGUCGCCGGGCCCACUCAUACUAAAACGUAGAAGGAGUUUGCC | 18.5 | 18.8 |  |  |
| AUCAGCUCGUCAGGAUAUACUUCACUGCGUCAGCAGUGUGGUAAGAUCACAUGAGGAUCACCCAUGUAGAAGGGACGAGCUGAU | 6 | 8.71 |  |  |
| UCAUUUAAUACAGGAUAUGUUAGUAUACAGUUGAUUGGUUAUUACAUAAUAACAGAAGGGUAGAACAUGAGGAUCACCCAUGUA |  |  | 254 | 131 |
| UAUACACAUGAGGAUCACCCAUGUGAGGAUAUGUUAAUUUUAAUGAAAAUUAAAAUUAACAGAAGGCACAUAUA | 64.1 | 80.3 |  |  |
| AGUGUCAUCCAGAAGGCCUCAUGACAUGAGGAUCACCCAUGUUAUCAUGGGAGGAUAUGGAUGAUACAGCUACGUUUCGUAGCA |  |  | 90.5 | 25.4 |
| CCAGCAACAUGAGGAUCACCCAUGUAGGAUAUCGCUAUUGUAAUCAUGAAACAUGAUUACAAUAGCGAGAAGGACAUAUGCUCC | 7.53 | 10.2 |  |  |
| UGGAAUUGCGAGAAGGACAUGAGGAUCACCCAUGUAGGAUAUCGACCUAGGUGCAGAUCGUUAUAGGAUCUCUUCGCUUCUAGG |  |  | 16.7 | 7.14 |
| GUAGCAUGCCAAGGAUAUUCAUAUAGUAGGCAAACAUGAGGAUCACCCAUGUAAUGAUCGCAGUGGGAGAAGGUGGGAUGCUAC |  |  | 31.8 | 21.1 |
| GAGUGCUGAGGAUAUACAUGAGGAUCACCCAUGUGCUUCAGCUAGGAGACUAGCAUUGGUAGAAGGUAGUACUC | 11.7 | 15.4 |  |  |
| AUAUUUGUGUAGAAGGUACGUGAUUAGUCAUAGUAAGGAUAUACUGACAUGAGGAUCACCCAUGUAUAAAUAGUUAAAUGUUCU |  |  | 14.4 | 8.52 |
| GACGGAUGUAUAGGAUAUGCUGAGGAUAACUCAGCAGAAGGAUACAUGAGGAUCACCCAUGUAAUAAUAAUAAUAAUAACCGUC | 13.3 | 24.1 |  |  |
| GCGGCUCACAUGAGGAUCACCCAUGUUCGCAUAUUGUGAAACAGAAGGCGGACUCAGCGAUGGGCCGAGGAUAUGUUUCCCACA |  |  | 124 | 25.8 |
| UAACAGCAAGGAUAUACGGGCUGUGCUUUUCAUUUCUUACAACAUGAGGAUCACCCAUGUAGAAGGUGCAACAU | 32.5 | 76.9 |  |  |
| AAAUGCGUAAAGGACACAUGAGGAUCACCCAUGUUUCUGUCCAAGGAUAUGAGGUGAAUGAUCCGUCAGAAGGUGGACUUGCUU |  |  | 114 | 220 |
| UUCUUACGAGGAUAUCGAUUGUGGUACAUGAGGAUCACCCAUGUAUGUGAUAUUGUAUUUCGAGAAGGCGUUCAGU | 26.4 | 24.1 |  |  |
| GCUUGUGAAGGAUAUACUGGCGGCGUGCGCUCGGCGCGCGCACAUGAGGAUCACCCAUGUAGAAGGUCAAACGU | 14.3 | 13.1 |  |  |
| CAGGUAGACUGAGGAUAUACAAUAAGACCUAGUCUAUCUAGGUCCCUCACAUGAGGAUCACCCAUGUAGAAGGCAGUCUGCCUG | 51.5 | 636 |  |  |
| UCGUGUAUAGAGGAUAUAUUAUUUUUUUUAACAAUAGAAGGCUAAACAUGAGGAUCACCCAUGUAUUUUUUUUU | 31.4 | 44 |  |  |
| CCUGUCGUAUGAGGAUAUGGUCAGCUUUGCUGACCAGAAGGCAUGUCAAUAGACAUGAGGAUCACCCAUGUAGUAAAGACAGGA |  |  | 381 | 40.1 |
| AUCAGCUCGUCAGGAUAUACGUCACUGCGUCAGCAGUGUGCUAAGAUCACAUGAGGAUCACCCAUGUAGAAGGGACGAGCUGAU | 5.83 | 22.1 |  |  |
| UAUACUAGAUAGGAUAUACUAUAUAUAUUAUUCGUAGAAGGAUCUACAUGAGGAUCACCCAUGUUAACAGCAGU | 47.6 | 37 |  |  |
| CUUUUGUGAGGAUAUCAGUGGUAAAACAAUAGUAUUACUACUGAGAAGGCACAUGAGGAUCACCCAUGUUCCUC | 47.1 | 304 |  |  |
| GGGCAUAUUACAUGAGGAUCACCCAUGUCAGAAAGGGUAAUCAGAAGGUACUAUUAGAGAAAGAGUAAGGAUAUGAUUAUGCCC |  |  | 486 | 40.6 |

| Sequence | apparent Kd [1] [nM] | apparent Kd [2] [nM] | apparent Kd [3] [nM] | apparent Kd [4] [nM] |
| --- | --- | --- | --- | --- |
| ACAUGUACAGGAUAUACAUGGAUGAUACACGUAUUUCCACUACAUGAGGAUCACCCAUGUAGAAGGGUACAUGA | 39.7 | 18.4 |  |  |
| UUAAAUCAUGUAGGAUAUGCAUGGCGAAGCUACGCAGAAGGACAUGAGGAUCACCCAUGUUCGAGGGUCUGAGUACAGAUCCAA | 23.6 | 123 |  |  |
| GGACAUCCCACAGGAUAUGCUGGACUUUGUCCAGCAGAAGGGUGAAACACAUGAGGAUCACCCAUGUGGAUGUCCAUAUUUAAU |  |  | 180 | 694 |
| AUCAGCUCGUCAGGAUAUACAUCACUGCUUCGGCAGUGUAUCAUAACAACAUGAGGAUCACCCAUGUAGAAGGGACGAGCUGAU | 23.8 | 34.7 |  |  |
| ACGGCCUUACAUGAGGAUCACCCAUGUGAGUAUGGAGUUACACAGGAUAUCCGCGUGGCAGGCAAGGAGAAGGGUGUAUUAGGA |  |  | 70 | 21.9 |
| AAUAUAAAAGAGCUGGAUAAACUCACAUGAGGAUCACCCAUGUAGGAUAUCAGCACGAUAAGUGCUGAGAAGGACAACCAGCUC | 14.8 | 15.3 |  |  |
| GCAGCACUGUAGUACAUGAGGAUCACCCAUGUCGAUUGUUAUGAGGAUAUGCAUCGUAUGAAGAUGCAGAAGGCAUUGUGCUGC |  |  | 5.22 | 5.04 |
| GUGGAGUACGUAGGAUAUGUAGGAUAUUCCUACAUGAGGAUCACCCAUGUAUGCAUGGAAGAAGGACAGAAGGACGUGCUCCAG |  |  | 208 | 13.5 |
| CGGCGCUGUCGAGAGGAUAUGCGGUGAUGGACAUGAGGAUCACCCAUGUUAGCGAUAGCAUUACGGUAGAAGGCUCUACAGCUGC |  |  | 34.7 | 16.3 |
| AUGCCCUGAGGAUAUCUCAUCCCGCACAUGAGGAUCACCCAUGUUCUCCUCCGGGCUCCGAGAGAAGGCAGGCCCA | 55.6 | 87.2 |  |  |
| AAUUAUUAUUGAGGAUAUGGUAGUGAAACACUACCAGAAGGCGGUAUAAACAUGAGGAUCACCCAUGUGAGCCUGAUGCUUAUG | 24.2 | 44.2 |  |  |
| GCCAUCGCGUGAGGAUAUGCUCCGGUUUCCGGAGCAGAAGGCAUGUCAUUAGACAUGAGGAUCACCCAUGUAGUUAAGAUGGCA |  |  | 562 | 18.2 |
| AAAACAUGAGGAUCACCCAUGUAUAGAUCGGUUGAUAGGAGUGAGGAUAUGCUUAAAAUAAGGUAGCAGAAGGCACUGGGUACA |  |  | 37.1 | 40.1 |
| UAAGAAGCACUCGGAACCGGACAAUGAGAAGGCCACGCACAUGAGGAUCACCCAUGUAAAGCUAUGGAGGAUAUCAUGAUGGAA |  |  | 80.9 | 8.71 |
| UUUGCAUGACGAGGAUAUCAUUUAUUUCUUGAUUGAGAAGGCGUUCUUUUUACUACCUAACAUGAGGAUCACCCAUGUGACAGU |  |  | 16.1 | 12.7 |
| CUUCUGUAAGGAUAUUGCGAUAAGCAUGACAUCGCCGGUCGCAAGAAGGUACAUGAGGAUCACCCAUGUGCGGU | 161 | 152 |  |  |
| GGCAGACAUGAGGAUCACCCAUGUCAGGAUAUUAGGCGAUCGUCGAUAGACGAUAGCCUGAGAAGGGACAUGCC | 23.8 | 54.1 |  |  |
| ACUUGUAAGCAGAAGGCAGUCAUUAUAUUCAUCAUGUAGACAUGAGGAUCACCCAUGUAGAGUACUGAGGAUAUGCAUCGAUAG | 6.41 | 8.85 |  |  |
| AAAAAGGCAGGAUAUACAUGAGGAUCACCCAUGUAGUUGACAAAAAAGAGUCAACAGUGUAGAAGGGCCAAAAA | 19.3 | 24.6 |  |  |
| UAGAUGUGAGGAUAUACGUAGAUGCAGGUUCGUGUGGUGCUACAUGAGGAUCACCCAUGUAGAAGGCACGUCUU | 19.3 | 20.2 |  |  |
| AAUUAAGAUCAAGGAUAUCACGUCGAAUAGACGUGAGAAGGUGAUCCAUACAUGAGGAUCACCCAUGUAUAACAUGAAUUAAUU |  |  | 923 | 170 |
| ACAUACAUUCGAGGAUAUCGGUGAACAAAUUAACGAGAAGGCGAUAUAAUGUUUAAUCUUAUAAACAUGAGGAUCACCCAUGUA |  |  | 68.5 | 28 |
| AUGAAGUCAGGAUAUCGUUAAUUUAGUUGUUUGUAUUAGUUCGAGAAGGGACAUGAGGAUCACCCAUGUAAGUA | 31.7 | 38.5 |  |  |
| CCGUCGCUUAGCGCUCCUCAUACAUGAGGAUCACCCAUGUACAGAAGGCGGAGGGCCAGGCCCACCGAGGAUAUGUAAGUGUGA | 73 | 73.2 |  |  |
| UUUCUUGGGCAAGGAUAUCCUGUGCGGUUACGGCUCGUGUCUGUCACAUGAGGAUCACCCAUGUGGGAGAAGGUGCCUGCGGUC | 6.09 | 6.78 |  |  |
| UCAUGAAGGGCAGGAUAUGGACAUGAGGAUCACCCAUGUACAUGGGAUUAUAUACUGAAUUUAUACUAGAAGGGUUACAUAAAU | 31 | 18.1 |  |  |
| CGGCGCUGUUGAGAGGAUAUGCGGUGAUGGACAUGAGGAUCACCCAUGUUAGCGAUAGCAUUACGGUAGAAGGCUCUACAGCUGU |  |  | 28.1 | 16.7 |
